NPR2 activator: human GC-B receptor activators, primary screen, HEK293 GC-B cells, cGMP TR-FRET, EC30 CNP | Atrial natriuretic peptide receptor 2 (Homo sapiens), P20594 | 0% at EC30 CNP, 100% saturating CNP | activation, % at 10 µM | 370,000 tested, 0.11% active;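 active = activation at 10 µM reaching about 35% in either raw or pattern-adjusted values, limit read from the data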
NPR1 activator: GC-A stimulated cGMP production enhancers – HEK293 GC-A cells, cGMP TR-FRET, EC30 ANP, primary screen | 370,000 tested, 0.14% active | AID 1671463, 2021 | activation, % at 10 µM | 0% at EC30 ANP, 100% saturating ANP | Atrial natriuretic peptide receptor 1 (Homo sapiens), P16066; in the data active = activation above about 40%
Target sequence (P16066 whole entry, looked up): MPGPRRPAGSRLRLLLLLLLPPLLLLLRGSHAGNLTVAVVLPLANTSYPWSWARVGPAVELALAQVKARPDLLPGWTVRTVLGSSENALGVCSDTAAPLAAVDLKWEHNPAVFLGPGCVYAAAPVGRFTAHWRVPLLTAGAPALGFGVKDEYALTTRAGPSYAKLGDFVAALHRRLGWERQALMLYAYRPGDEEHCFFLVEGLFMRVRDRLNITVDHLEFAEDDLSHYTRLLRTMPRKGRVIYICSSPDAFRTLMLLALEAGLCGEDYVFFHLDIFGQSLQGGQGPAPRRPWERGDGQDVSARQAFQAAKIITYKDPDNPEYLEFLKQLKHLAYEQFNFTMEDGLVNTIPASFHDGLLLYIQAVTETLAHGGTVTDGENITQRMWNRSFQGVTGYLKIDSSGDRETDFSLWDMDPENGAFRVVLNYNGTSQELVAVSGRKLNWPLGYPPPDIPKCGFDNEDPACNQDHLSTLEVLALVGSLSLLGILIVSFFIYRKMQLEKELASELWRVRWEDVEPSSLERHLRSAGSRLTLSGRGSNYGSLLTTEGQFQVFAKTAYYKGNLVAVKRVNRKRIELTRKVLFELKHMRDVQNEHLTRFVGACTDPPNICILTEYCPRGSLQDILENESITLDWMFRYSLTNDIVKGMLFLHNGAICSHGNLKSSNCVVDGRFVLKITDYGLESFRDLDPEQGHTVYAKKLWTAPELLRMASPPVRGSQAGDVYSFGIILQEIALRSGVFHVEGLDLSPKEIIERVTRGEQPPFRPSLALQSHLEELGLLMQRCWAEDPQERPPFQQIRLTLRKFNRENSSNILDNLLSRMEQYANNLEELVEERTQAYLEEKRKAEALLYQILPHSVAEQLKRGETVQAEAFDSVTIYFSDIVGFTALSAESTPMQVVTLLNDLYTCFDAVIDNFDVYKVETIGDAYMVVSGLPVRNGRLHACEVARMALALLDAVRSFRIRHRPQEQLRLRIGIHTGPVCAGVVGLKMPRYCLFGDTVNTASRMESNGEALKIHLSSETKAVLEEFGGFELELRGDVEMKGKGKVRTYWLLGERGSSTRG
GASC-1 inh: inhibitors of GASC-1 histone demethylase, primary screen, biochemical, fluorescence, DELFIA europium; Lysine-specific demethylase 4C (Homo sapiens), Q9H3R0; GST-JMJD2C(1-420) H3K9me3 demethylation; inhibition, % at 2.35 µM; 330,000 tested, 0.069% active; AID 2099, 2009;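 active = more than half of a compound's replicate wells show inhibition beyond 50%, single wells judged on their own value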;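 also: signal counts dimethyl H3K9 product captured on neutravidin plate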
Hep lipid drop: inhibitors of hepatocyte lipid droplet formation, primary screen, imaging, high-throughput imaging, BODIPY stain | AID 1656, 2009 | inhibition, % at 6.5 µM | 240,000 tested, 0.4% active | AML12 mouse hepatocytes, oleate lipid droplets;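 active = lipid droplet intensity inhibited by at least 50%, with more than 500 cells counted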
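Technique: fluorescence imaging, 20x objective, two fields per well / Assay system: AML12 hepatocytes (mouse) / Measure: % inhibition of lipid droplet signal / Doses: 6.5 µM single-point dosing / Incubation: overnight exposure / Reagent: 100 µM oleic acid challenge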
GRIN3A LBD mod: binders of NR3A ligand-binding domain, primary screen, biophysical, differential scanning fluorimetry, uHTS. Glutamate receptor ionotropic, NMDA 3A (GRIN3A) ligand-binding domain. NR3A LBD differential scanning fluorimetry, Tm shift; 0% = protein alone, 100% = glycine-bound protein. Tm shift relative to glycine control, % at 25 µM. 340,000 tested, 2.5% active. AID 1259313, 2017;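 active = melting temperature shift of at least 10% of the positive control shift, at one fixed dose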
aDG glyco up: activators of alpha-DG glycosylation, primary screen, uHTS, Pro5-aDG cells, AlphaScreen | AID 624168, 2012 | 360,000 tested, 0.22% active | activation, % at 10 µM | alpha-DG glycosylation AlphaScreen (IIH6); 0% Pro5, 100% B10-LARGE cell signal;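 active = activation of at least 8% versus controls, or a plate z-score of at least 8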;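 also: Pro5 are CHO cells carrying HIG-tagged alpha-DG that lacks glycosylation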
Numbers stand for hits; - = inactive; . = not tested or not shown. Compounds with a hit are over-represented: about 3% of the library has one in this group of screens.

SMILES	NPR2 activator	NPR1 activator	GASC-1 inh	Hep lipid drop	GRIN3A LBD mod	aDG glyco up
O=C(COc1cc(Cl)c(Cl)cc1Cl)Nc1cccc(O)c1	-	-	-	-	17.8	-
O=[N+]([O-])c1ccc(N/N=C/C=C/c2ccco2)cc1	-	-	.	.	41	-
COCCNC(=O)C1CCCN(C(=O)c2sccc2C)CC1 (stereo unspecified)	-	-	.	.	.	-
O=C(COc1ccc(/C=N/NS(=O)(=O)c2ccccc2)cc1)Nc1cccc(Cl)c1	-	-	-	.	16	-
O=C(CSc1nnc(-c2ccccc2O)n1Cc1ccccc1)NNC(=O)c1ccccc1O	-	-	-	-	-	-
CC1CCN(S(=O)(=O)c2nnc(NC(=O)c3cccc(Cl)c3)s2)CC1	-	-	-	-	14.1	-
CCOc1ccc(N2CC(NC(=O)c3ccc4ccccc4c3)CC2=O)cc1 (stereo unspecified)	-	-	-	.	-	-
O=C(COc1cc(Cl)c(Cl)cc1Cl)Nc1ccncc1	-	-	-	-	545.2	-
O=C(NC1CCCCC1)OC[C@@H]1CSCCS(=O)(=O)N1	-	-	.	.	.	.
S=c1nc[nH]c2c1[nH]c1ccc(Cl)cc12	-	-	-	-	33.1	-
CCCNC(=O)C[C@H]1CC[C@H]2[C@@H](COc3ccc(NC(=O)c4cncs4)cc3C(=O)N2C)O1	-	-	.	.	.	.
CC1(C(=O)Nc2ccc3nc[nH]c3c2)CCN1C(=O)c1ccccc1CCc1ccccc1 (stereo unspecified)	-	-	.	.	.	-
CCOC(=O)N1CCC(NC(=O)C2=C(C)C(=O)OC23CCC(C)CC3)CC1 (stereo unspecified)	-	-	-	-	-	-
C[C@H](CO)N1C[C@H](C)[C@@H](CN(C)C(=O)Cc2cccnc2)Oc2ncc(C#CCc3ccccc3)cc2C1=O	-	-	.	.	.	.
CC1CCC2(CC1)CCC2NCc1ccc(Br)cc1 (stereo unspecified)	-	-	.	.	.	.
Cc1ccc(C(=O)Nc2ccc(C)c(S(=O)(=O)Nc3ccccc3Cl)c2)s1	-	-	-	-	11	-
COc1ccc(S[C@]2(C(=O)N3CCCC3)CC(=O)N(C(=O)/C=C/c3ccccc3)[C@@H]2c2ccc(OC)cc2)cc1	-	-	.	.	.	.
COC(=O)c1sc2cc([N+](=O)[O-])cc(SCC(C)C)c2c1N	-	-	-	56	-	-
O=C(NCc1ccc(Cl)cc1)C1CCCN(c2ncccn2)C1 (stereo unspecified)	-	-	.	.	.	.
COc1ccc(S(=O)(=O)NC(N)=NCCc2ccccc2)cc1	-	-	-	-	-	-
O=C1OCc2ccc(NC(=O)c3c(F)cccc3Cl)cc21	-	-	-	-	-	-
CCCCN(C)C(=O)c1cn(C(C)c2ccccc2)nn1 (stereo unspecified)	-	-	.	.	.	.
Cc1cc(C)nc(NS(=O)(=O)c2ccc(NS(=O)(=O)c3ccccc3)cc2)n1	-	-	-	-	-	-
COc1ccccc1-n1c(SCC(=O)Nc2ccccc2C)nc(O)cc1=O	-	-	-	.	-	-
CCN(CC)S(=O)(=O)c1ccc2oc(C(=O)NCCN3CCOCC3)c(C)c2c1	-	-	-	-	58	-
SMILES	NPR2 activator	NPR1 activator	GASC-1 inh	Hep lipid drop	GRIN3A LBD mod	aDG glyco up
CC1(C)Cc2c(c(N3CCOCC3)nc3sc4c(NCCN5CCOCC5)nnnc4c23)CS1	42.2	44.4	-	-	-	-
O=C(Nc1ccc(F)cc1)C(CCc1ccccc1)N1CCN(c2cccc(C(F)(F)F)n2)CC1 (stereo unspecified)	-	-	.	.	.	-
O=C(CO/N=C/c1cccc([N+](=O)[O-])c1)NC1CCCCC1	-	-	-	-	-	-
CCOC(=O)c1ccc(N2C(=O)c3n[nH]c(C)c3C2c2cccnc2)cc1 (stereo unspecified)	-	-	-	.	-	-
O=S1(=O)c2ccc(Br)cc2OC[C@@H](c2ccccc2)N1Cc1cn(CCC2OCCO2)nn1	-	-	.	.	.	.
Cc1ccc(-c2[nH]ncc2/C=N/n2c(COc3ccccc3)nc3ccccc3c2=O)cc1	-	-	-	-	-	-
COc1ccc(/C(O)=C2\C(=O)C(=O)N(c3cc(C)on3)C2c2cccc(OC)c2OC)cc1C (stereo unspecified)	-	-	-	.	-	-
N=C1/C(=C/c2cccn2CCOc2ccccc2)C(=O)N=C2SC=C(c3ccccc3)N12	-	-	-	-	23	-
O=C(Nc1ccccc1)c1nc[nH]c1C(=O)NCc1ccccc1	-	-	-	.	-	-
CCCN1C(=O)/C(=C/c2nc3ccccc3c(=O)[nH]2)c2ccccc21	-	-	-	-	25	-
CCOC(=O)C(NC(=O)c1cccc(Cl)c1)(OCc1ccccc1)C(F)(F)F (stereo unspecified)	-	-	-	71	-	-
O=C(Nc1ccc(S(=O)(=O)N2CCCc3ccccc32)cc1)C1CCCO1 (stereo unspecified)	-	-	-	-	11	-
Cc1ccc(C(=O)Nc2nc3ccc(S(C)(=O)=O)cc3s2)s1	-	-	-	.	-	-
CCOC(=O)c1cnn(-c2ccc(NS(=O)(=O)c3ccc(Cl)cc3)cc2)c1C(F)(F)F	-	-	-	-	15.9	-
CC(=O)N(C)c1ccc(NC(=O)C(Sc2ccccc2)c2ccccc2)cc1 (stereo unspecified)	-	-	-	-	-	-
Cc1nccc(-c2cccc(NC(=O)Nc3ccc(Cl)cc3)c2)n1	-	-	-	-	25	-
O=C(Nc1ccc(NC(=O)c2ccc3c(c2)OCCO3)cc1)c1ccccc1	-	-	-	-	11.9	-
CCn1c(=S)sc2c(=O)n(CC(=O)Nc3cccc(Cl)c3)c(C)nc21	-	-	-	-	33	-
CCOC(=O)c1nnc(-c2ccccc2)nc1Oc1ccc(Cl)cc1	-	-	-	-	11	-
Cc1ccsc1/C=N/NC(=O)c1nnn(-c2nonc2N)c1C	-	-	-	-	-	-
COc1ncnc2sc(-c3ccccc3)cc12	-	-	-	.	-	-
COc1ccc(NC(=O)c2ccc3[nH]c(C)c(C)c3c2)c(OC)c1	-	-	-	-	15	-
Cc1cc(C)nc(NS(=O)(=O)c2ccc(NC(=O)Nc3ccccc3)cc2)n1	-	-	-	-	19	-
CSc1nc(-c2ccc(Cl)cc2)c(C#N)c(=O)[nH]1	-	-	-	-	38	-
